This data set deals with MS2 coat protein. Kind of data set: apparent Kd, MS2 coat protein; higher = weaker binding; RNA-MaP array; FMN 200 µM where present. The method, boiled down: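 Apparent Kd: the median of filtered binding-curve fits from single clusters. Designs were transcribed on Illumina sequencing-chip clusters by stalled E. coli RNA polymerase and titrated with SNAP-549-labelled MS2 coat protein from 0.7 or 1.5 nM, doubling to 3 µM, in 100 mM Tris-HCl pH 7.5, 80 mM KCl, 4 mM MgCl2, BSA, DTT, yeast tRNA and Tween-20. Each series ran without and then with constant ligand, and green signal was normalised to red-channel RNA signal and control-cluster median Fmax.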

Setting [1] is: designed as: OFF switch for flavin mononucleotide, no ligand.
Setting [2] is: ligand present: flavin mononucleotide, designed as: OFF switch for flavin mononucleotide.
Where [3] appears, read: designed as: ON switch for flavin mononucleotide, no ligand.
The mark [4] stands for this setting: ligand present: flavin mononucleotide, designed as: ON switch for flavin mononucleotide.

As for “AAUGGGUGUGUGAGGAUAUACGAUGGCAGUUGCCAGUAGAAGGUACAUGAGGAUCACCCAUGUGUCCAAAAGUG”, the “apparent Kd” value runs as follows: under setting [1], 13.2 nM; under setting [2], 16 nM.

Turning to “GUCGUGUGAGGAUAUGAUUGUACGGCAGACUAGCGUCUGCUUCAGAAGGCACAUGAGGAUCACCCAUGUUUGUC”, the “apparent Kd” value under setting [1] was found to be 18.6 nM and the “apparent Kd” value under setting [2] amounted to 34.4 nM.

Consider “AGAAAACAUGAGGAUCACCCAUGUCAGGAUAUCCUGCGGCAAUACACGCCGCGUUGUCGGAGAAGGGACAGGGA”, for which the “apparent Kd” value is, setting by setting: under setting [1], 39 nM; under setting [2], 102 nM.

Regarding “GGUACUCAAAGAGUACCAAUACGAACAUGAGGAUCACCCAUGUAGGAUAUGCAAAAGCCGGAGUAGCAGAAGGACAUGUGCCUA”, the “apparent Kd” value reads like this: under setting [1], 12.6 nM; under setting [2], 46.4 nM.

On to “GUCACCCGAUGAGGAUAUGCACAUGAGGAUCACCCAUGUGACCUCAUCGUGCCGGGAAGCCGGCUGCAGAAGGCAUUGAGGGAU”, for which the “apparent Kd” value runs as follows: under setting [1], 7.76 nM; under setting [2], 7.25 nM.

As to “GUAGCAUACCGAGGAUAUUCAUAUCGUAAUCGAACAUGAGGAUCACCCAUGUGGCGAAAGCCUUGGGAGAAGGCGGAAUGCUAC”, the “apparent Kd” value under setting [3] came to 360 nM and the “apparent Kd” value under setting [4] was found to be 25.9 nM.

Take “AGCAAAUCAGGAUAUGUACUGGACGACAUGAGGAUCACCCAUGUGAUUCAGUGCGCGAGAACAGAAGGGAUUCGCU”: the “apparent Kd” value under setting [1] was 17.4 nM and the “apparent Kd” value under setting [2] is 42.8 nM.

In the case of “AAAAAGUCAGGAUAUAUCAAAGCCUAUGAAAGUGGGAAAGGGUAGAAGGGACAUGAGGAUCACCCAUGUAAAAA”, the “apparent Kd” value runs as follows: under setting [1], 52 nM; under setting [2], 50.3 nM.

As for “GACACGUGAGGAUAUACAUGAGGAUCACCCAUGUAAGUACACGUGGCUGUUCCUGCAUGUAGAAGGCACGCAUU”, the “apparent Kd” value came out at 22.8 nM under setting [1] and 17.2 nM under setting [2].

For “CAAAACUGAGGAUAUACAUGAGGAUCACCCAUGUCCAAGGUCCUGGGCGGAUGCUGCUGUAGAAGGCGGAAAGA”, the “apparent Kd” value reads like this: under setting [1], 22.4 nM; under setting [2], 32.4 nM.

Turning to “UUACUCAUGUAAGGAUAUGCAGCCGUUUCGGCUGCAGAAGGUACUAUAAUACAUGAGGAUCACCCAUGUCUUUUUAAUUUGUAC”, the “apparent Kd” value under setting [3] was found to be 35.7 nM and the “apparent Kd” value under setting [4] was determined as 23.1 nM.

Turning to “UCGAACGGAAAUAAAGUAAAUAGACAUGAGGAUCACCCAUGUAAGGAUAUGCCUACUAAAAGUAGGCAGAAGGUACGCGUUCGA”, the “apparent Kd” value is, setting by setting: under setting [1], 17.5 nM; under setting [2], 19.2 nM.

For “GUCCUACAUGAGGAUCACCCAUGUGAGGAUAUGGUUUCGCUGGCCGUAGCCAGUGGAACCAGAAGGCGCGUGAU”, the “apparent Kd” value reads like this: under setting [1], 65.3 nM; under setting [2], 73.4 nM.

For the sequence “CUUCUCAAAGGAUAUCACGGUAAUAACAUGAGGAUCACCCAUGUGCAAUUCGUGUCCCUGUGAGAAGGUUGAGAAG”, the “apparent Kd” value is, setting by setting: under setting [1], 10.5 nM; under setting [2], 18.2 nM.

Take “GUCUUACAUGAGGAUCACCCAUGUGAGGAUAUGGUUUCGCUGGCCGUAGCCAGUGGAACCAGAAGGCGCAUGAU”: the “apparent Kd” value reads like this: under setting [1], 25.7 nM; under setting [2], 44.9 nM.

For the sequence “ACGUGUCGUGUAGGAUAUGACACAGGAAACUGGUCAGAAGGACAUGAGGAUCACCCAUGUAGAGUGUUUAAGGAUGACGUAUGC”, the “apparent Kd” value is, setting by setting: under setting [1], 46.9 nM; under setting [2], 161 nM.

As to “UGGUACAAGGGAGGAUAUGGGAAGAUACAUGAGGAUCACCCAUGUUUAAGAAUGCCGAGAGGCAACUAGAAGGCCCUAGUACCU”, the “apparent Kd” value came to 506 nM under setting [3] and 20.4 nM under setting [4].

Take “ACGGAACAUGAGGAUCACCCAUGUAUCUGAGAUAUGGUCUCGCAGGAUAUUCAGAGAAGCCAAUCGGAGAAGGGUGACACCAAA”: the “apparent Kd” value under setting [3] worked out at 36.6 nM and the “apparent Kd” value under setting [4] came out at 19.6 nM.

“AAGGCACCUGAGAAGGGUACAUGAGGAUCACCCAUGUGGCUAUUUGUGCGUCGUUGACCAAGUGUACAGGAUAUUAGGGAACGU”: the “apparent Kd” value reads like this: under setting [1], 98 nM; under setting [2], 32.4 nM.

As for “GCGUUGUUGUAGAAGGUACAUGAAUACUUUUAAUACCUCAAGUAACAUGAGGAUCACCCAUGUAGUAAGGAUAUACAUGAACGC”, the “apparent Kd” value under setting [3] was determined as 35.4 nM and the “apparent Kd” value under setting [4] worked out at 30.2 nM.

For the sequence “GCACAGGCAGGAUAUACAUGAGGAUCACCCAUGUGACCCUUGAAGUACUCGCGUACUCGUAGAAGGGCCUGUGC”, the “apparent Kd” value is, setting by setting: under setting [1], 177 nM; under setting [2], 302 nM.

With “UCAUUUCAGUAAGGAUAUUUAUUCAUGACGAUACAUGAGGAUCACCCAUGUAAAGAAGGUACUAAUACAAAUAAUGCAUUGUUC”, the “apparent Kd” value turned out to be 11.9 nM under setting [1] and 10.1 nM under setting [2].

In the case of “ACAGAUCCUGACAUGAGGAUCACCCAUGUUAGAUUGUUAUGUCAGGAUAUUAUCUGGCAACCAGAUGAGAAGGGACGAUCUGUG”, the “apparent Kd” value under setting [3] was 240 nM and the “apparent Kd” value under setting [4] came out at 15.5 nM.

In the case of “UCGCUGCGAGGAUAUACGUUUGCGCGCUUUCGUUUGCGCGUACAUGAGGAUCACCCAUGUAGAAGGCGCGCUGC”, the “apparent Kd” value is, setting by setting: under setting [1], 15.5 nM; under setting [2], 15.5 nM.

As for “GUGGUCAGACAUGAGGAUCACCCAUGUGGAAUAAAUAAGGACUAGGAUAUGGAAUAUAGGAUAUACCAGAAGGAGUGGUUGGUG”, the “apparent Kd” value under setting [3] came out at 56.4 nM and the “apparent Kd” value under setting [4] was 60 nM.

Take “UUGAUAAGGAGAGGAUAUUGACAUGAGGAUCACCCAUGUACAUGGGAGUGUUUACUGAAUUCUUACGAGAAGGCUUACAUAUUU”: the “apparent Kd” value is, setting by setting: under setting [1], 245 nM; under setting [2], 166 nM.

In the case of “CACGAUGAUGUAGGAUAUAUGCUGGAAUACAGCAUAGAAGGACAUGAGGAUCACCCAUGUUAAGUGCCUCCAAAUAACAUCGUG”, the “apparent Kd” value is, setting by setting: under setting [1], 15.7 nM; under setting [2], 21.7 nM.

As for “GAGCGGGAAACAUGAGGAUCACCCAUGUGAUGAAUCCUCACAUAGGAUAUCCACACGAGAAGUGUGGAGAAGGAUGACCCGGUC”, the “apparent Kd” value under setting [1] was 1120 nM and the “apparent Kd” value under setting [2] came to 1700 nM.

In the case of “UAAUUUAACAAGAAGGCUAACAUGAGGAUCACCCAUGUUGUACAUGGAUAUAGAGGAUAUUGCUAAUAAUUAUUUAUCAUAAUU”, the “apparent Kd” value reads like this: under setting [1], 24.2 nM; under setting [2], 19.2 nM.

Take “UGCGUGGUCACAGGAUAUGCAGGAUGAACUUUAGCAGAAGGGUGAUCAAUCAGCUCAAAACCACAUGAGGAUCACCCAUGUCUA”: the “apparent Kd” value is, setting by setting: under setting [3], 31.9 nM; under setting [4], 92.9 nM.

As for “GAUCCUUAAGUCAGGAUAUCAAGCAAACUCUAAAUUGAGAAGGGACAUGAGGAUCACCCAUGUCACCGAAAUAA”, the “apparent Kd” value under setting [1] amounted to 14.7 nM and the “apparent Kd” value under setting [2] was found to be 16.2 nM.

“UAUCCACAUGAGGAUCACCCAUGUGAGGAUAUGUCCAUAUUCGGCAAAUCGGAUAUGGACAGAAGGCACACCGG”: the “apparent Kd” value by setting is: under setting [1], 36.9 nM; under setting [2], 103 nM.

Regarding “UAUAUAUAGUAAGGAUAUGUAUUAGUUUUAUAAACAGAAGGUACUGACAUGAGGAUCACCCAUGUUUUAGUGUGGGCAUGUAGA”, the “apparent Kd” value runs as follows: under setting [1], 90 nM; under setting [2], 144 nM.

As to “UCGAAGUCCGCCGGACGGCGAGCGAGAAGGCACAAUGAAACGACUCUACAUGAGGAUCACCCAUGUGAGGAUAUCGCGACCUAG”, the “apparent Kd” value runs as follows: under setting [1], 8.27 nM; under setting [2], 57.7 nM.

For “GAAUAAUUGAUCCAUUUUUAAAACAUGAGGAUCACCCAUGUGCAGGAUAUCGAUAGUUUUAGAUUCGAGAAGGGCAAGAACUGU”, the “apparent Kd” value runs as follows: under setting [1], 88.2 nM; under setting [2], 149 nM.

“CCUUGACAUGAGGAUCACCCAUGUUAGGAUAUAACAUUAGACACUACAGUAUGUAGUGUUAGAAGGGAUAUGGG”: the “apparent Kd” value by setting is: under setting [1], 22.8 nM; under setting [2], 28.5 nM.

Turning to “GCACGGUAAGUGAGGAUAUACCUCUGGAUACAGAGGUAGAAGGCACAUGAGGAUCACCCAUGUCUCAGCCGUGC”, the “apparent Kd” value under setting [1] worked out at 16.3 nM and the “apparent Kd” value under setting [2] turned out to be 78.2 nM.

In the case of “GGUGCGAUGUAGAAGGCAGAUCUGAUUCAGAUCUGAGGAUAUACAUGAGGAUCACCCAUGUUACGCACCAGCACGAGAGUGCAA”, the “apparent Kd” value reads like this: under setting [1], 6.18 nM; under setting [2], 11.1 nM.

Turning to “UCUAAUUAGUGAGGAUAUACAUAAUUUAUAACUGUAGAAGGCACAAACCUCAAGACAUGAGGAUCACCCAUGUGGUAUUUAGAU”, the “apparent Kd” value is 150 nM under setting [1] and 354 nM under setting [2].

With “AAUCGGGAGCAGAAGGCAUGUAAUAAGACAUGAGGAUCACCCAUGUAGUUAAGGCGAAAGCCGCAUGAGGAUAUGCUCCCGUAA”, the “apparent Kd” value under setting [3] turned out to be 5.26 nM and the “apparent Kd” value under setting [4] worked out at 4.99 nM.

As to “GAGUAGUUGGAAGGAUAUCGAUUGUUAUAGAAUCGAGAAGGUCCUAACAUGAGGAUCACCCAUGUAGGACUAUUCCUGUGUAUC”, the “apparent Kd” value under setting [3] turned out to be 11.3 nM and the “apparent Kd” value under setting [4] amounted to 9.64 nM.

With “AGGGAGUGAGGAUAUGCUGCUCGUCACUUGCGUGAUGAGUAGCAGAAGGUACAUGAGGAUCACCCAUGUAAAGA”, the “apparent Kd” value was found to be 34.5 nM under setting [1] and 22.2 nM under setting [2].

Regarding “CCUUCAGCGAACGAUACGAAUGGACAUGAGGAUCACCCAUGUAGAAGGACAGGAGAAUAACGGCUGUAGGAUAUACAUUUAGUG”, the “apparent Kd” value by setting is: under setting [1], 39.9 nM; under setting [2], 30 nM.

For “CCGACGAAAGUCGAACGAUGUAGCAGAAGGACAUGAGGAUCACCCAUGUCAGCUGUAACAGCCAUGUAGGAUAUGCUACAUCGU”, the “apparent Kd” value came out at 4.28 nM under setting [1] and 5.85 nM under setting [2].

On to “CCCUGAGACUGGUUAAUUGGCUGAUAGGAUAUCCUCGGACAUGAGGAUCACCCAUGUUAACUAUUGGAGAAGGGUCAGCGAAAG”, for which the “apparent Kd” value runs as follows: under setting [3], 445 nM; under setting [4], 181 nM.

Consider “GGGUGGCGUAGAGGAUAUAUGGUACAUGAGGAUCACCCAUGUACAUAUGAUGUUCAUGUUUAUGUAUAGAAGGCUACGUCGCUA”, for which the “apparent Kd” value by setting is: under setting [3], 10.1 nM; under setting [4], 9.76 nM.

In the case of “UAGCCCGGCCAGAAGGGAGCUAUACAUGAGGAUCACCCAUGUCACUGACUCAGGAUAUGGCGCGCUUGGUAUAAGUAUUCAUGG”, the “apparent Kd” value under setting [3] turned out to be 8.36 nM and the “apparent Kd” value under setting [4] was 5.46 nM.

With “AAAUAGAUCCGAGGAUAUACAAUCCGGAAACGGUACAUGAGGAUCACCCAUGUAGAAGGCGGAUCUACAGGUACUAAAGUAAAA”, the “apparent Kd” value by setting is: under setting [1], 10.8 nM; under setting [2], 10.8 nM.

These data come from the EternaBench riboswitch data.
